Test results from ChEMBL document CHEMBL4308895, “A thiol-inducible and quick-response DNA cross-linking agent” (Bioorg Med Chem Lett, 2019).

Legend:
[1] = Drug metabolism in pH 7.3 phosphate buffer saline assessed as 1,4-Dihydroxy-2, 5-di-(trimethylammonium iodide-methyl)phenyl formation measured after 0.5 to 6 hrs by 1H-NMR analysis
[2] = Stability of the compound under electrospray ionisation mass spectra condition; assay type: physicochemical
[3] = system: DNA; test: Induction of Escherichia coli pBR322 DNA cross-linking at 1 mM after 12 hrs in presence of GSH by agarose gel electrophoresis relative to control; assay type: nucleic-acid assay
In short: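 Linearized pBR322 plasmid DNA in phosphate buffer pH 7.3 with 1 mM agent plus 2 mM GSH. Cross-linking resolved by denaturing alkaline agarose gel electrophoresis, untreated plasmid as control lane. Yield given as percent cross-linked DNA.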

[4] = Drug metabolism in pH 7.3 phosphate buffer saline assessed as 1,1'-(2-(2,4-dinitrophenylsulfonyloxy)-5-hydroxy-1,4-phenylene)bis(N,N,N-trimethylmethanaminium)iodide formation measured after 5 mins by 1H-NMR analysis
[5] = Drug metabolism in pH 7.3 phosphate buffer saline assessed as 2, 4-dinitrobenzene sulfonic acid formation measured immediately by 1H-NMR analysis
[6] = L-cysteine reactivity in pH 7.3 phosphate buffer assessed as color change from red to orange at 5 mM measured after 1 min; assay type: physicochemical; settings: pH 7.3, 1 min, 5000 µM
In short: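 Agent at 5, 2.5 or 1 mM in phosphate buffer pH 7.3, mixed with L-Cys at twice the agent concentration (10, 5, 2 mM). Color change scored visually against agent-alone samples.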

[7] = L-arginine reactivity in DMSO-d6/D2O mixture assessed as 1,4-Dihydroxy-2, 5-di-(trimethylammonium iodide-methyl)phenyl formation at 5 mM by 1H-NMR analysis
[8] = L-proline reactivity in DMSO-d6/D2O mixture assessed as 1,4-Dihydroxy-2, 5-di-(trimethylammonium iodide-methyl)phenyl formation at 5 mM by 1H-NMR analysis
[9] = Beta-alanine reactivity in DMSO-d6/D2O mixture assessed as 1,4-Dihydroxy-2, 5-di-(trimethylammonium iodide-methyl)phenyl formation at 5 mM by 1H-NMR analysis
[10] = Glycine reactivity in DMSO-d6/D2O mixture assessed as 1,4-Dihydroxy-2, 5-di-(trimethylammonium iodide-methyl)phenyl formation at 5 mM by 1H-NMR analysis
[11] = L-valine reactivity in DMSO-d6/D2O mixture assessed as 1,4-Dihydroxy-2, 5-di-(trimethylammonium iodide-methyl)phenyl formation at 5 mM by 1H-NMR analysis
[12] = Stability in pH 7.3 phosphate buffer saline measured within 1.5 hrs by 1H-NMR analysis; assay type: physicochemical; settings: pH 7.3, 1.5 h

Row | Compound | Activity [3] | Drug metabolism [6] | Stability [2] | other results
1 | C[N+](C)(C)Cc1cc(OS(=O)(=O)c2ccc([N+](=O)[O-])cc2[N+](=O)[O-])c(C[N+](C)(C)C)cc1O | – | – | – | Drug metabolism [1]: Metabolite not detected
2 | C[N+](C)(C)Cc1cc(O)c(C[N+](C)(C)C)cc1O.[I-].[I-] | 43% | – | Unstable | –
3 | Cc1cc(C[N+](C)(C)C)c(O)c(C[N+](C)(C)C)c1.[I-].[I-] | 0% | – | Unstable | –

The next lines start with results.

Row | Activity [3] | Drug metabolism [6] | Compound | Stability [2] | other results
4 | 34% | Metabolite_Detected | C[N+](C)(C)Cc1cc(OS(=O)(=O)c2ccc([N+](=O)[O-])cc2[N+](=O)[O-])c(C[N+](C)(C)C)cc1OS(=O)(=O)c1ccc([N+](=O)[O-])cc1[N+](=O)[O-].[I-].[I-] | – | Drug metabolism [4]: Metabolite detected; Drug metabolism [5]: Metabolite detected; Drug metabolism [7]: Metabolite not detected; Drug metabolism [8]: Metabolite not detected; Drug metabolism [9]: Metabolite not detected; Drug metabolism [10]: Metabolite not detected; Drug metabolism [11]: Metabolite not detected
5 | 0% | Metabolite_Detected | C[N+](C)(C)Cc1cc(-c2ccc(OS(=O)(=O)c3ccc([N+](=O)[O-])cc3[N+](=O)[O-])c(C[N+](C)(C)C)c2)ccc1OS(=O)(=O)c1ccc([N+](=O)[O-])cc1[N+](=O)[O-].[I-].[I-] | – | Stability [12]: Stable
6 | 0% | Metabolite_Detected | Cc1cc(C[N+](C)(C)C)c(OS(=O)(=O)c2ccc([N+](=O)[O-])cc2[N+](=O)[O-])c(C[N+](C)(C)C)c1.[I-].[I-] | – | –
7 | 0% | – | C[N+](C)(C)Cc1cc(-c2ccc(O)c(C[N+](C)(C)C)c2)ccc1O.[I-].[I-] | Unstable | –
